Experimental data published in ChEMBL document CHEMBL1138519, “Modulating retinoid X receptor with a series of (E)-3-[4-hydroxy-3-(3-alkoxy-5,5,8,8-tetramethyl-5,6,7,8-tetrahydronaphthalen-2-yl)phenyl]acrylic acids and their 4-alkoxy isomers” (J Med Chem, 2009).
Calls of active or inactive are those of the source. No cut-off for these calls is given here.

Legend:
[1] = molecular target: T1, Retinoic acid receptor alpha/Retinoid X receptor alpha (Homo sapiens) (UniProt P10276+P19793); assay: Activity at RARalpha/RXRalpha ligand binding domain assessed as stabilization of RXR helix H12 by fluorescence anisotropy; format: protein-complex assay
Outline: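 RARα-RXRα LBD heterodimer, 0.120 µM, carrying a fluorescent dye attached to the RXRα C-terminus. Steady-state anisotropy was read with excitation at 470 nm and emission at 530 nm, with ligand at saturating concentration. At least three independent measurements were made per sample.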

[2] = molecular target: T1, Retinoic acid receptor alpha/Retinoid X receptor alpha (Homo sapiens); assay: Activity at RARalpha/RXRalpha ligand binding domain assessed as stabilization of RXR helix H12 by fluorescence anisotropy in presence of up to 10 uM coactivator peptide TIF-NR2; format: protein-complex assay
Outline: (§1)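 Heterodimer (0.120 µM, dye on the RXRα C-terminus) with 10 µM ligand. Anisotropy was read at excitation 470 nm and emission 530 nm, with at least three independent measurements.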

[3] = molecular target: T2, Retinoic acid receptor RXR-beta (Homo sapiens) (UniProt P28702); assay: Antagonist activity at Gal4-tagged human RXRbeta receptor expressed in human HeLa cells assessed as inhibition of CD3254-induced transcription at >=10 uM by luciferase reporter assay; format: functional, cell-based
T2 sequence (whole entry): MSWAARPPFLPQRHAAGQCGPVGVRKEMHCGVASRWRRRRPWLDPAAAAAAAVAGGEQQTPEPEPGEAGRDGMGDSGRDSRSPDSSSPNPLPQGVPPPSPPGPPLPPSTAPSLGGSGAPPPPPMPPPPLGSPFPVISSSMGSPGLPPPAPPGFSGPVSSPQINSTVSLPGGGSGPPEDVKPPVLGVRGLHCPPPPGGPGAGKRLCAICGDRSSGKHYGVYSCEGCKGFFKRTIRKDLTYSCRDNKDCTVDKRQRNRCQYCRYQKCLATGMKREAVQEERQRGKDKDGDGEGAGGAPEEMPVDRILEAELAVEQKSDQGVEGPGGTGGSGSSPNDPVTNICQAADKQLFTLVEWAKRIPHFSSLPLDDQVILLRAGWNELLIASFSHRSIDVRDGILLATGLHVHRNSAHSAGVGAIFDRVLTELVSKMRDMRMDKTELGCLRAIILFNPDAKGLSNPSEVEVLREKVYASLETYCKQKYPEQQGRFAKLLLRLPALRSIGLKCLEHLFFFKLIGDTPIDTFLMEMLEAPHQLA
Outline: (§2)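 Gal4-hRXRβ/(Gal4)5-β-globin-luciferase HeLa reporter cells, maintained in DMEM with 5% FCS and selection antibiotics. Cells were co-treated for 16 h at 37 °C with 3 nM of the reference RXR agonist and increasing compound concentrations. After lysis, luciferase was read as RLU to measure antagonism of agonist-induced transcription.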

[4] = molecular target: T2, Retinoic acid receptor RXR-beta (Homo sapiens); assay: Activity at Gal4-tagged human RXRbeta receptor expressed in human HeLa cells assessed as relative transcriptional activity by luciferase reporter assay relative to CD3254; format: cell-based; design: concentration or dose not given beside the values
Outline: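 HeLa cells stably carrying a Gal4-hRXRβ chimera (RXRβ LBD fused to the GAL4 DBD) and a (Gal4)5-β-globin-luciferase reporter. Cells were grown in DMEM with 5% FCS plus G418, puromycin, hygromycin and gentamycin. They were exposed to increasing compound concentrations for 16 h at 37 °C and 5% CO2, then washed, lysed, and read for luciferase luminescence (RLU).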

[5] = molecular target: T2, Retinoic acid receptor RXR-beta (Homo sapiens); assay: Antagonist activity at Gal4-tagged human RXRbeta receptor expressed in human HeLa cells assessed as inhibition of CD3254-induced transcription at 1 uM by luciferase reporter assay; format: functional, cell-based; outline: as §2
[6] = molecular target: T1, Retinoic acid receptor alpha/Retinoid X receptor alpha (Homo sapiens); assay: Activity at RARalpha/RXRalpha ligand binding domain assessed as stabilization of RXR helix H12 by fluorescence anisotropy in presence of 1 uM coactivator peptide TIF-NR2; format: protein-complex assay; outline: as §1

Compound	Activity [1]	Activity [2]	Activity [3]	Activity [4]	Activity [5]	Activity [6]
COc1cc(-c2cc(/C=C/C(=O)O)ccc2O)cc2c1C(C)(C)CCC2(C)C	inactive	Active	Active	> 30%		
CCCCCOc1cc2c(cc1-c1cc(/C=C/C(=O)O)ccc1O)C(C)(C)CCC2(C)C	inactive	inactive		inactive	Active	
Cc1cc2c(cc1-c1cc(/C=C/C(=O)O)ccc1O)C(C)(C)CCC2(C)C						Active
CCCCOc1cc(-c2cc(/C=C/C(=O)O)ccc2O)cc2c1C(C)(C)CCC2(C)C	inactive	Active	Active	> 10%		
CCCCCCOc1cc2c(cc1-c1cc(/C=C/C(=O)O)ccc1O)C(C)(C)CCC2(C)C		inactive				
CCCCCCOc1cc(-c2cc(/C=C/C(=O)O)ccc2O)cc2c1C(C)(C)CCC2(C)C	inactive	Active	Active	> 10%		
CCCOc1cc(-c2cc(/C=C/C(=O)O)ccc2O)cc2c1C(C)(C)CCC2(C)C	inactive	Active	Active	> 10%		
CCCCCOc1cc(-c2cc(/C=C/C(=O)O)ccc2O)cc2c1C(C)(C)CCC2(C)C	inactive	Active	Active	> 10%		
CCOc1cc(-c2cc(/C=C/C(=O)O)ccc2O)cc2c1C(C)(C)CCC2(C)C	inactive	Active	Active	> 10%		
